The values below come from ChEMBL document CHEMBL2216753, “Novel 1,4-benzoxazine and 1,4-benzodioxine inhibitors of angiogenesis” (Eur J Med Chem, 2012).

Calls of active or inactive are those of the source. The calls are words filed in the database; no cut-off is given here. Some results are limits rather than exact numbers.

Data set [1] relates to MCF7. Nature of the data set: Antiproliferative activity against human MCF7 cells after 4 days by coulter counter method. In kind it is functional, cell-based. As to conditions: MCF7, 96 h.
Data set [2] addresses Prothrombin (Homo sapiens, UniProt P00734). Nature of the data set: Inhibition of thrombin.
Data set [3] has as its system HeLa. Nature of the data set: Antiproliferative activity against human HeLa cells after 4 days by coulter counter method. In kind it is functional, cell-based. As to conditions: 96 h.
The nature of data set [4]: Antiproliferative activity against bovine BAEC cells after 4 days by coulter counter method. In kind it is functional, cell-based. To be noted: Bos taurus, 96 h.
Data set [5] can be described thus: Cytotoxicity against bovine BAEC cells at 100 uM after 3 days by coulter counter method. To be noted: cattle, 72 h. The data set is classed as cell-based, Bos taurus. In outline:
(§1)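 Cells seeded at 10,000 cells per cm2; after 16 h, fresh medium with test compound added. Cells trypsinized and counted with a Coulter counter on day 4 (BAEC, HeLa, MCF-7) or day 7 (HMEC-1). Cytotoxicity (cell death) was judged after 3 days in culture. HMEC-1 grown in EGM-2 with supplements and growth factors.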

Data set [6] is filed under the species Gallus gallus. Kind of data set: Antiangiogenic activity in chicken embryo chorioallantoic membrane model at 250 nmol/disc after 3 days. The data set is classed as functional, tissue-based.
A short description of data set [7]: Antiproliferative activity against human HMEC1 cells after 7 days by coulter counter method. In kind it is functional, cell-based. To be noted: HMEC-1, 168 h.
A short description of data set [8]: Cytotoxicity against human HMEC1 cells at 100 uM after 3 days by coulter counter method. In kind it is cell-based. To be noted: hmec-1, 72 h. In outline:
as §1

In data set [9] the test system is MCF7. Kind of data set: Cytotoxicity against human MCF7 cells at 100 uM after 3 days by coulter counter method. The data set is classed as cell-based. As to conditions: mcf7, 72 h. Summed up: as §1
In data set [10] the test system is HeLa. Kind of data set: Cytotoxicity against human HeLa cells at 100 uM after 3 days by coulter counter method. The data set is classed as cell-based. To be noted: 72 h. In outline: as §1
Data set [11] has as its system HMEC-1. Kind of data set: Antiangiogenic activity in human HMEC1 cells assessed as inhibition of tube formation after 4 to 6 hrs by matrigel assay. In kind it is functional, cell-based. Summed up: (§2)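 HMEC-1 (60,000 cells) seeded on matrigel (10 mg/mL) after 30 min gelling at 37 °C, in DMEM containing test compound; after 4–6 h cells photographed and tubes scored 0 (none) to 3 (maximal, like untreated control). Mean ± SD of 2–4 independent experiments; Student t test, p < 0.05 significant.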

Data set [12] can be described thus: Antimigratory activity against mouse MAEC cell migration at 10 uM after 5 hrs by wound closure assay. In kind it is functional. In outline: (§3)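 Confluent MAEC monolayers wounded with a 1.0-mm wide micropipette tip, then incubated in fresh medium with test compound. Wounds photographed after 5 h and width calculated from digital images. Mean ± SD of 2–4 independent experiments; Student t test, p < 0.05 significant.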

A short description of data set [13]: (§4) Antimigratory activity against mouse MAEC cell migration at 30 uM after 5 hrs by wound closure assay. In kind it is functional. In outline:
as §3

The species named for data set [14] is Gallus gallus. Nature of the data set: Antiangiogenic activity in chicken embryo chorioallantoic membrane model assessed as inhibition of pre-existing mature vessel at 100 to 250 nmol/disc after 3 days. The data set is classed as functional, tissue-based.
The species named for data set [15] is Gallus gallus. Nature of the data set: Antiangiogenic activity in chicken embryo chorioallantoic membrane model assessed as inhibition of chorioallantoic membrane vascularization at 100 to 250 nmol/disc after 3 days. In kind it is functional, tissue-based.
Data set [16] has as its system MAEC. Nature of the data set: Antimigratory activity against mouse MAEC cell migration after 5 hrs by wound closure assay. In kind it is functional, cell-based. In outline:
as §3

The species named for data set [17] is Gallus gallus. Nature of the data set: Antiangiogenic activity in chicken embryo chorioallantoic membrane model assessed as destruction of vessels with bleeding at 20 nmol/disc after 3 days. In kind it is functional, tissue-based.
The test system of data set [18] is HMEC-1. Kind of data set: Antiangiogenic activity in human HMEC1 cells assessed as inhibition of tube formation at 10 uM after 4 to 6 hrs by matrigel assay. In kind it is functional, cell-based. In outline:
as §2

Data set [19] can be described thus: Antimigratory activity against mouse MAEC cell migration at 3 uM after 5 hrs by wound closure assay. The data set is classed as functional. In outline:
as §3

Data set [20] deals with MCF7. Nature of the data set: Cytotoxicity against human MCF7 cells at 30 uM after 3 days by coulter counter method. The data set is classed as cell-based. To be noted: mcf7, 72 h. In outline: as §1
The species entered for data set [21] is Gallus gallus. Kind of data set: Antiangiogenic activity in chicken embryo chorioallantoic membrane model assessed as degradation of immature existing blood vessels at 40 to 250 nmol/disc after 3 days. In kind it is functional, tissue-based.
Data set [22] deals with HMEC-1. Nature of the data set: Antiangiogenic activity in human HMEC1 cells assessed as inhibition of tube formation at 30 uM after 4 to 6 hrs by matrigel assay. In kind it is functional, cell-based. In outline: as §2
Data set [23] deals with MAEC. The description is as §4. In kind it is functional. Summed up:
as §3

Data set [24] is described as follows: Cytotoxicity against human HMEC1 cells at 30 uM after 3 days by coulter counter method. The data set is classed as cell-based. As to conditions: hmec-1, 72 h. In outline:
as §1

A short description of data set [25]: Cytotoxicity against bovine BAEC cells at 30 uM after 3 days by coulter counter method. The data set is classed as cell-based, Bos taurus. As to conditions: cattle, 72 h. Summed up:
as §1

In data set [26] the test system is HeLa. Nature of the data set: Cytotoxicity against human HeLa cells at 30 uM after 3 days by coulter counter method. The data set is classed as cell-based. As to conditions: 72 h. In outline:
as §1

The subject of data set [27] is HMEC-1. Kind of data set: Antiangiogenic activity in human HMEC1 cells assessed as inhibition of tube formation at 100 uM after 4 to 6 hrs by matrigel assay. In kind it is functional, cell-based. Summed up:
as §2

As for `CCOC(=O)C(=O)N(Cc1ccccc1)c1ccc2c(c1)OC[C@H](COc1ccc(C(=N)N)cc1)O2`, the half-maximal inhibitory concentration (IC50) in [1] stood at 9.5 µM; in data set [3], 19 µM; in data set [4] it was 12 µM; in data set [7], 24 µM. Further, the affinity in data set [2] corresponds to a Ki of 0.018 µM. In addition, the Activity result in [5], in data set [8], in data set [9] and in data set [10] was “Non-toxic” each time. Further, in [6], the inhibition entry was “Active”.

On to `CCOC(=O)C(=O)N(Cc1ccccc1)c1ccc2c(c1)OC(COc1ccc(C(=N)N)cc1)CO2` (configuration not stated), for which the IC50 in [1] was determined as 8.7 µM; in [3], 8 µM; in [4], 8.5 µM; in [7], 22 µM. Besides, in data set [2], the Ki turned out to be 0.178 µM. Further, the inhibition result in [11] and in data set [16] was “Dose-dependent effect” in each case. In data set [12], this compound had an inhibition at 10 µM of more than 40%. Further, the inhibition at 30 µM in data set [13] was more than 80%. Also, the Activity result in data set [5], in data set [8], in data set [9] and in [10] was “Non-toxic” throughout. In addition, the inhibition entry in data set [6] and in [15] was “Active” throughout. Further, the outcome in data set [14] was inactive.

Take `CCOC(=O)CN(Cc1cc(F)cc(F)c1)c1ccc2c(c1)N(C)CC(C)(COc1ccc(C(=N)N)cc1)O2` (configuration not stated): the IC50 is 4.5 µM in data set [1], 4.5 µM in data set [3], 4 µM in data set [4] and 6.7 µM in data set [7]. Also, the result in data set [17] and in data set [21] was Active. The inhibition result in data set [18] was “inactive”. In addition, in data set [19], the inhibition at 3 µM is more than 40%. Also, the Activity entry in data set [20], in [5], in data set [24], in data set [8], in data set [25] and in data set [26] was “Toxic” throughout. The Activity entry in data set [9] and in data set [10] was “Toxic” each time. For the same compound, the inhibition result in [22], in data set [23] and in data set [6] was “Active” in each case. This compound showed an inhibition at 10 µM in data set [12] of 50%. The inhibition result in [16] was “Dose-dependent effect”.

`CCOC(=O)C(=O)N(Cc1ccccc1)c1ccc2c(c1)OC(C)(CO)CN2C` (configuration not stated): the IC50 in data set [1], in data set [3], in data set [4] and in [7] was more than 100 µM in each case. The inhibition entry in [18] was “inactive”. The inhibition entry in data set [27], in data set [11] and in data set [22] was “Active” each time. The inhibition at 10 µM in [12] is more than 40%. In [13], the inhibition at 30 µM is more than 80%. Also, the Activity result in [5], in data set [8], in [9] and in data set [10] was “Toxic” each time. Further, the inhibition result in [16] is “Dose-dependent effect”.
